What follows are molecules tested on Amaranthus retroflexus (assay: Herbicidal activity against Amaranthus retroflexus assessed as inhibition of fresh weed plant weight at 187.5 g/ha using pre-emergence treatment protocol).
Format: functional
With `C#CCN1C(=O)COc2cc(F)c(-n3nnc4nn(CC=C)cc4c3=O)cc21` the inhibition at 187.5 g/ha was 100%.

Each molecule was assayed on Echinochloa crus-galli (assay: Herbicidal activity against Echinochloa crus-galli (barnyard grass) assessed as inhibition of fresh weed plant weight at 750 g/ha using post-emergence treatment protocol).
Format: functional
In short: (§1)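 Test compounds made up as emulsions by dissolving in 100 µL N,N-dimethylformamide, then adding a little Tween 20 and water. For post-emergence, weed seedlings at one leaf and one stem were sprayed at the same rates as the pre-emergence test. Fresh weight was recorded 15 days after treatment and expressed as percent inhibition versus controls. All treatments were run in triplicate.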
For `C#CCN1C(=O)COc2cc(F)c(-n3nnc4nn(CC=C)cc4c3=O)cc21`, the inhibition at 750 g/ha was 23.6%.

These molecules were tested on Echinochloa crus-galli (assay: Herbicidal activity against Echinochloa crus-galli (barnyard grass) assessed as inhibition of fresh weed plant weight at 187.5 g/ha using pre-emergence treatment protocol).
Format: functional
In short: as §1
Molecule `C#CCN1C(=O)COc2cc(F)c(-n3nnc4nn(CC=C)cc4c3=O)cc21` has an inhibition at 187.5 g/ha of 13.3%.

Each molecule was assayed on Brassica rapa subsp. oleifera (assay: Herbicidal activity against Brassica rapa subsp. oleifera assessed as inhibition of fresh weed plant weight at 375 g/ha using pre-emergence treatment protocol).
Format: functional
`C#CCN1C(=O)COc2cc(F)c(-n3nnc4nn(CC=C)cc4c3=O)cc21` gave an inhibition at 375 g/ha of 100%.

Each molecule was assayed on Brassica rapa subsp. oleifera (assay: Herbicidal activity against Brassica rapa subsp. oleifera assessed as inhibition of fresh weed plant weight at 750 g/ha using post-emergence treatment protocol).
Format: functional
In short: as §1
Molecule `C#CCN1C(=O)COc2cc(F)c(-n3nnc4nn(CC=C)cc4c3=O)cc21` has an inhibition at 750 g/ha of 50.4%.

The molecules below were run on Amaranthus retroflexus (assay: Herbicidal activity against Amaranthus retroflexus assessed as inhibition of fresh weed plant weight at 1500 g/ha using pre-emergence treatment protocol).
Format: functional
`C#CCN1C(=O)COc2cc(F)c(-n3nnc4nn(CC=C)cc4c3=O)cc21` gave an inhibition at 1500 g/ha of 100%.

Each molecule was assayed on Digitaria sanguinalis (assay: Herbicidal activity against Digitaria sanguinalis (hairy crabgrass) assessed as inhibition of fresh weed plant weight at 1500 g/ha using post-emergence treatment protocol).
Format: functional
In short: as §1
`C#CCN1C(=O)COc2cc(F)c(-n3nnc4nn(CC=C)cc4c3=O)cc21` showed an inhibition at 1500 g/ha of 32.7%.

What follows are molecules tested on Amaranthus retroflexus (assay: Herbicidal activity against Amaranthus retroflexus assessed as inhibition of fresh weed plant weight at 93.75 g/ha using post-emergence treatment protocol).
Format: functional
In short: as §1
With `C#CCN1C(=O)COc2cc(F)c(-n3nnc4nn(CC=C)cc4c3=O)cc21` the inhibition at 93.75 g/ha was 30.6%.

What follows are molecules tested on Digitaria sanguinalis (assay: Herbicidal activity against Digitaria sanguinalis (hairy crabgrass) assessed as inhibition of fresh weed plant weight at 375 g/ha using pre-emergence treatment protocol).
Format: functional
For `C#CCN1C(=O)COc2cc(F)c(-n3nnc4nn(CC=C)cc4c3=O)cc21`, the inhibition at 375 g/ha was 24.5%.

Each molecule was assayed on Echinochloa crus-galli (assay: Herbicidal activity against Echinochloa crus-galli (barnyard grass) assessed as inhibition of fresh weed plant weight at 93.75 g/ha using post-emergence treatment protocol).
Format: functional
In short: as §1
`C#CCN1C(=O)COc2cc(F)c(-n3nnc4nn(CC=C)cc4c3=O)cc21` was tested, and the inhibition at 93.75 g/ha was 12.1%.

Each molecule was assayed on Brassica rapa subsp. oleifera (assay: Herbicidal activity against Brassica rapa subsp. oleifera assessed as inhibition of fresh weed plant weight at 93.75 g/ha using pre-emergence treatment protocol).
Format: functional
`C#CCN1C(=O)COc2cc(F)c(-n3nnc4nn(CC=C)cc4c3=O)cc21` was tested, and the inhibition at 93.75 g/ha was 26%.

These molecules were tested on Brassica rapa subsp. oleifera (assay: Herbicidal activity against Brassica rapa subsp. oleifera assessed as inhibition of fresh weed plant weight at 187.5 g/ha using post-emergence treatment protocol).
Format: functional
In short: as §1
In the case of `C#CCN1C(=O)COc2cc(F)c(-n3nnc4nn(CC=C)cc4c3=O)cc21`, the inhibition at 187.5 g/ha is reported as 0%.

What follows are molecules tested on Brassica rapa subsp. oleifera (assay: Herbicidal activity against Brassica rapa subsp. oleifera assessed as inhibition of fresh weed plant weight at 187.5 g/ha using pre-emergence treatment protocol).
Format: functional
In the case of `C#CCN1C(=O)COc2cc(F)c(-n3nnc4nn(CC=C)cc4c3=O)cc21`, the inhibition at 187.5 g/ha is reported as 90.8%.

The molecules below were run on Amaranthus retroflexus (assay: Herbicidal activity against Amaranthus retroflexus assessed as inhibition of fresh weed plant weight at 750 g/ha using post-emergence treatment protocol).
Format: functional
In short: as §1
Molecule `C#CCN1C(=O)COc2cc(F)c(-n3nnc4nn(CC=C)cc4c3=O)cc21` has an inhibition at 750 g/ha of 100%.

Each molecule was assayed on Brassica rapa subsp. oleifera (assay: Herbicidal activity against Brassica rapa subsp. oleifera assessed as inhibition of fresh weed plant weight at 375 g/ha using post-emergence treatment protocol).
Format: functional
In short: as §1
In the case of `C#CCN1C(=O)COc2cc(F)c(-n3nnc4nn(CC=C)cc4c3=O)cc21`, the inhibition at 375 g/ha is reported as 38.9%.

Each molecule was assayed on Amaranthus retroflexus (assay: Herbicidal activity against Amaranthus retroflexus assessed as inhibition of fresh weed plant weight at 187.5 g/ha using post-emergence treatment protocol).
Format: functional
In short: as §1
`C#CCN1C(=O)COc2cc(F)c(-n3nnc4nn(CC=C)cc4c3=O)cc21` showed an inhibition at 187.5 g/ha of 40.5%.

What follows are molecules tested on Echinochloa crus-galli (assay: Herbicidal activity against Echinochloa crus-galli (barnyard grass) assessed as inhibition of fresh weed plant weight at 93.75 g/ha using pre-emergence treatment protocol).
Format: functional
`C#CCN1C(=O)COc2cc(F)c(-n3nnc4nn(CC=C)cc4c3=O)cc21` was tested, and the inhibition at 93.75 g/ha was 3.5%.

What follows are molecules tested on Brassica rapa subsp. oleifera (assay: Herbicidal activity against Brassica rapa subsp. oleifera assessed as inhibition of fresh weed plant weight at 1500 g/ha using pre-emergence treatment protocol).
Format: functional
Molecule `C#CCN1C(=O)COc2cc(F)c(-n3nnc4nn(CC=C)cc4c3=O)cc21` has an inhibition at 1500 g/ha of 100%.

What follows are molecules tested on Echinochloa crus-galli (assay: Herbicidal activity against Echinochloa crus-galli (barnyard grass) assessed as inhibition of fresh weed plant weight at 187.5 g/ha using post-emergence treatment protocol).
Format: functional
In short: as §1
`C#CCN1C(=O)COc2cc(F)c(-n3nnc4nn(CC=C)cc4c3=O)cc21` showed an inhibition at 187.5 g/ha of 14.7%.

These molecules were tested on Digitaria sanguinalis (assay: Herbicidal activity against Digitaria sanguinalis (hairy crabgrass) assessed as inhibition of fresh weed plant weight at 93.75 g/ha using pre-emergence treatment protocol).
Format: functional
`C#CCN1C(=O)COc2cc(F)c(-n3nnc4nn(CC=C)cc4c3=O)cc21` was tested, and the inhibition at 93.75 g/ha was 6.1%.

Each molecule was assayed on Brassica rapa subsp. oleifera (assay: Herbicidal activity against Brassica rapa subsp. oleifera assessed as inhibition of fresh weed plant weight at 93.75 g/ha using post-emergence treatment protocol).
Format: functional
In short: as §1
In the case of `C#CCN1C(=O)COc2cc(F)c(-n3nnc4nn(CC=C)cc4c3=O)cc21`, the inhibition at 93.75 g/ha is reported as 0%.

These molecules were tested on Echinochloa crus-galli (assay: Herbicidal activity against Echinochloa crus-galli (barnyard grass) assessed as inhibition of fresh weed plant weight at 750 g/ha using pre-emergence treatment protocol).
Format: functional
`C#CCN1C(=O)COc2cc(F)c(-n3nnc4nn(CC=C)cc4c3=O)cc21` was tested, and the inhibition at 750 g/ha was 95.7%.

These molecules were tested on Amaranthus retroflexus (assay: Herbicidal activity against Amaranthus retroflexus assessed as inhibition of fresh weed plant weight at 375 g/ha using post-emergence treatment protocol).
Format: functional
In short: as §1
Work on `C#CCN1C(=O)COc2cc(F)c(-n3nnc4nn(CC=C)cc4c3=O)cc21` yielded an inhibition at 375 g/ha of 48.8%.

What follows are molecules tested on Echinochloa crus-galli (assay: Herbicidal activity against Echinochloa crus-galli (barnyard grass) assessed as inhibition of fresh weed plant weight at 375 g/ha using pre-emergence treatment protocol).
Format: functional
In short: as §1
With `C#CCN1C(=O)COc2cc(F)c(-n3nnc4nn(CC=C)cc4c3=O)cc21` the inhibition at 375 g/ha was 49.1%.

What follows are molecules tested on Amaranthus retroflexus (assay: Herbicidal activity against Amaranthus retroflexus assessed as inhibition of fresh weed plant weight at 1500 g/ha using post-emergence treatment protocol).
Format: functional
In short: as §1
`C#CCN1C(=O)COc2cc(F)c(-n3nnc4nn(CC=C)cc4c3=O)cc21` gave an inhibition at 1500 g/ha of 100%.

The molecules below were run on Amaranthus retroflexus (assay: Herbicidal activity against Amaranthus retroflexus assessed as inhibition of fresh weed plant weight at 93.75 g/ha using pre-emergence treatment protocol).
Format: functional
`C#CCN1C(=O)COc2cc(F)c(-n3nnc4nn(CC=C)cc4c3=O)cc21` was tested, and the inhibition at 93.75 g/ha was 100%.

The molecules below were run on Digitaria sanguinalis (assay: Herbicidal activity against Digitaria sanguinalis (hairy crabgrass) assessed as inhibition of fresh weed plant weight at 1500 g/ha using pre-emergence treatment protocol).
Format: functional
Molecule `C#CCN1C(=O)COc2cc(F)c(-n3nnc4nn(CC=C)cc4c3=O)cc21` has an inhibition at 1500 g/ha of 80.7%.

The molecules below were run on Digitaria sanguinalis (assay: Herbicidal activity against Digitaria sanguinalis (hairy crabgrass) assessed as inhibition of fresh weed plant weight at 375 g/ha using post-emergence treatment protocol).
Format: functional
In short: as §1
`C#CCN1C(=O)COc2cc(F)c(-n3nnc4nn(CC=C)cc4c3=O)cc21` gave an inhibition at 375 g/ha of 0%.

These molecules were tested on Digitaria sanguinalis (assay: Herbicidal activity against Digitaria sanguinalis (hairy crabgrass) assessed as inhibition of fresh weed plant weight at 93.75 g/ha using post-emergence treatment protocol).
Format: functional
In short: as §1
`C#CCN1C(=O)COc2cc(F)c(-n3nnc4nn(CC=C)cc4c3=O)cc21` was tested, and the inhibition at 93.75 g/ha was 0%.

Each molecule was assayed on Amaranthus retroflexus (assay: Herbicidal activity against Amaranthus retroflexus assessed as inhibition of fresh weed plant weight at 375 g/ha using pre-emergence treatment protocol).
Format: functional
`C#CCN1C(=O)COc2cc(F)c(-n3nnc4nn(CC=C)cc4c3=O)cc21` showed an inhibition at 375 g/ha of 100%.

What follows are molecules tested on Brassica rapa subsp. oleifera (assay: Herbicidal activity against Brassica rapa subsp. oleifera assessed as inhibition of fresh weed plant weight at 1500 g/ha using post-emergence treatment protocol).
Format: functional
In short: as §1
`C#CCN1C(=O)COc2cc(F)c(-n3nnc4nn(CC=C)cc4c3=O)cc21` gave an inhibition at 1500 g/ha of 70.9%.

These molecules were tested on Brassica rapa subsp. oleifera (assay: Herbicidal activity against Brassica rapa subsp. oleifera assessed as inhibition of fresh weed plant weight at 750 g/ha using pre-emergence treatment protocol).
Format: functional
In the case of `C#CCN1C(=O)COc2cc(F)c(-n3nnc4nn(CC=C)cc4c3=O)cc21`, the inhibition at 750 g/ha is reported as 100%.

Each molecule was assayed on Echinochloa crus-galli (assay: Herbicidal activity against Echinochloa crus-galli (barnyard grass) assessed as inhibition of fresh weed plant weight at 1500 g/ha using post-emergence treatment protocol).
Format: functional
In short: as §1
For `C#CCN1C(=O)COc2cc(F)c(-n3nnc4nn(CC=C)cc4c3=O)cc21`, the inhibition at 1500 g/ha was 38.7%.

These molecules were tested on Digitaria sanguinalis (assay: Herbicidal activity against Digitaria sanguinalis (hairy crabgrass) assessed as inhibition of fresh weed plant weight at 187.5 g/ha using post-emergence treatment protocol).
Format: functional
In short: as §1
`C#CCN1C(=O)COc2cc(F)c(-n3nnc4nn(CC=C)cc4c3=O)cc21` showed an inhibition at 187.5 g/ha of 0%.

What follows are molecules tested on Digitaria sanguinalis (assay: Herbicidal activity against Digitaria sanguinalis (hairy crabgrass) assessed as inhibition of fresh weed plant weight at 187.5 g/ha using pre-emergence treatment protocol).
Format: functional
For `C#CCN1C(=O)COc2cc(F)c(-n3nnc4nn(CC=C)cc4c3=O)cc21`, the inhibition at 187.5 g/ha was 16.3%.

Each molecule was assayed on Amaranthus retroflexus (assay: Herbicidal activity against Amaranthus retroflexus assessed as inhibition of fresh weed plant weight at 750 g/ha using pre-emergence treatment protocol).
Format: functional
In short: as §1
`C#CCN1C(=O)COc2cc(F)c(-n3nnc4nn(CC=C)cc4c3=O)cc21` showed an inhibition at 750 g/ha of 100%.

Each molecule was assayed on Echinochloa crus-galli (assay: Herbicidal activity against Echinochloa crus-galli (barnyard grass) assessed as inhibition of fresh weed plant weight at 375 g/ha using post-emergence treatment protocol).
Format: functional
In short: as §1
In the case of `C#CCN1C(=O)COc2cc(F)c(-n3nnc4nn(CC=C)cc4c3=O)cc21`, the inhibition at 375 g/ha is reported as 17.6%.

What follows are molecules tested on Echinochloa crus-galli (assay: Herbicidal activity against Echinochloa crus-galli (barnyard grass) assessed as inhibition of fresh weed plant weight at 1500 g/ha using pre-emergence treatment protocol).
Format: functional
Work on `C#CCN1C(=O)COc2cc(F)c(-n3nnc4nn(CC=C)cc4c3=O)cc21` yielded an inhibition at 1500 g/ha of 100%.

These molecules were tested on Digitaria sanguinalis (assay: Herbicidal activity against Digitaria sanguinalis (hairy crabgrass) assessed as inhibition of fresh weed plant weight at 750 g/ha using post-emergence treatment protocol).
Format: functional
In short: as §1
`C#CCN1C(=O)COc2cc(F)c(-n3nnc4nn(CC=C)cc4c3=O)cc21` gave an inhibition at 750 g/ha of 0%.

Each molecule was assayed on Digitaria sanguinalis (assay: Herbicidal activity against Digitaria sanguinalis (hairy crabgrass) assessed as inhibition of fresh weed plant weight at 750 g/ha using pre-emergence treatment protocol).
Format: functional
`C#CCN1C(=O)COc2cc(F)c(-n3nnc4nn(CC=C)cc4c3=O)cc21` showed an inhibition at 750 g/ha of 67.4%.

Source: ChEMBL document CHEMBL3044834, “Novel protoporphyrinogen oxidase inhibitors: 3H-pyrazolo[3,4-d][1,2,3]triazin-4-one derivatives” (J Agric Food Chem, 2008)
